{"data": "Results collected from several papers", "target": "Ephrin type-A receptor 4 (EPHA4, Homo sapiens, UniProt P54764)", "note": "Each line is one published result; the experiments were not run side by side."}
{"Compound": "Nc1c(C(=O)NCc2ccc(C(=O)NCCCC3CCCCC3)cc2)cnn1-c1ccccc1", "observed": "cell-free assay", "method": "competition with immobilised ligand", "tested at": "0.1 µM", "endpoint": "remaining binding", "result": "100%"}
{"Compound": "Cn1c(=O)n(-c2ccc(C(C)(C)C#N)cc2)c2c3cc(-c4cnc5ccccc5c4)ccc3ncc21", "observed": "enzyme activity", "mode": "inhibitor", "tested at": "10 µM", "endpoint": "remaining activity", "result": "105%"}
{"Compound": "COc1cc(Nc2cnc(C#N)c(O[C@H](C)CN(C)C)n2)ncc1-c1cnn(C)c1", "observed": "enzyme activity", "mode": "inhibitor", "method": "radiometric", "tested at": "10 µM", "endpoint": "remaining activity", "result": "41%"}
{"Compound": "O=C(Nc1cnn(-c2csc(C(=O)NC3COC3)c2)c1)Nc1ccccc1Cl", "observed": "enzyme activity", "mode": "inhibitor", "tested at": "5 µM", "endpoint": "remaining activity", "result": "100%"}
{"Compound": "CCC(=O)N[C@@H]1CC[C@H](C(=O)N(C)c2ccc(-c3nc4ccccc4o3)cc2)C1", "observed": "cell-free assay", "method": "competition with immobilised ligand", "tested at": "1 µM", "endpoint": "remaining binding", "result": "100%"}
{"Compound": "Cc1cnc(NC2CCOCC2)nc1-n1cnc(C(=O)NC(CN)c2cc(F)cc(Cl)c2)c1 (centres unmarked)", "observed": "enzyme activity", "mode": "inhibitor", "method": "radiometric", "tested at": "1 µM", "endpoint": "remaining activity", "result": "104%"}
{"Compound": "CS(=O)(=O)N1CCCC(NC(=O)[C@H](CCC2CCCCC2)NC(=O)c2ccc(CNC(=O)c3cnc4ccccn34)cc2)C1 (some centres unmarked)", "observed": "cell-free assay", "method": "competition with immobilised ligand", "tested at": "0.1 µM", "endpoint": "remaining binding", "result": "98%"}
{"Compound": "CNC(=O)c1cc2c(Oc3ccc(NC(=O)C4(C(=O)Nc5ccc(F)cc5)CC4)cc3)ccnc2cc1OC", "observed": "enzyme activity", "mode": "inhibitor", "method": "radiometric", "tested at": "1 µM", "endpoint": "inhibition", "result": "83%"}
{"Compound": "CC/C(=N\\NC(=O)NCc1cccc(O)c1)c1ccc(O)c(C)c1O", "observed": "enzyme activity", "mode": "inhibitor", "tested at": "0.1 µM", "endpoint": "inhibition", "result": "0.3%"}
{"Compound": "O=C1NC(=O)c2cc(Nc3ccc(F)cc3)c(Nc3ccc(F)cc3)cc21", "observed": "cell-free assay", "tested at": "0.5 µM", "endpoint": "remaining signal", "result": "94%"}
{"Compound": "COc1cc(/C=C/C(=O)CC(=O)/C=C/c2ccc(O)c(OC)c2)ccc1O", "observed": "enzyme activity", "mode": "inhibitor", "tested at": "1 µM", "endpoint": "activity vs control", "result": "118%"}
{"Compound": "Nc1ncnc2occ(-c3ccc(NC(=O)Nc4cc(C(F)(F)F)ccc4F)cc3)c12", "observed": "cell-free assay", "tested at": "20 µM", "endpoint": "remaining signal", "result": "0%"}
{"Compound": "Cc1ccc(Nc2nccc(N(C)c3ccc4c(C)n(C)nc4c3)n2)cc1S(N)(=O)=O", "observed": "enzyme activity", "mode": "inhibitor", "tested at": "0.3 µM", "endpoint": "inhibition", "result": "3%"}
{"Compound": "O=C(NCc1ncc(C(F)(F)F)cc1Cl)c1ccc2c(c1)C1(CCS(=O)(=O)CC1)[C@@H](C1CC1)N2S(=O)(=O)c1ccc(F)cc1", "observed": "cell-free assay", "method": "competition with immobilised ligand", "tested at": "1 µM", "endpoint": "remaining binding", "result": "97%"}
{"Compound": "CNC(=O)c1cc(Oc2ccc(NC(=O)Nc3ccc(Cl)c(C(F)(F)F)c3)cc2)ccn1", "observed": "enzyme activity", "mode": "inhibitor", "tested at": "0.3 µM", "endpoint": "inhibition", "result": "7%"}
{"Compound": "CS(=O)(=O)N1CCCC(NC(=O)[C@H](CCC2CCCCC2)NC(=O)c2ccc(CNc3ncnc4c3nnn4-c3ccccc3)cc2)C1 (some centres unmarked)", "observed": "cell-free assay", "method": "competition with immobilised ligand", "tested at": "0.1 µM", "endpoint": "remaining binding", "result": "76%"}
{"Compound": "COc1cc2ncnc(Nc3ccc(Oc4ccccc4)c(C)c3C)c2cc1OC", "observed": "enzyme activity", "mode": "inhibitor", "tested at": "1 µM", "endpoint": "inhibition", "result": "10%"}
{"Compound": "CCN(CC)CCNC(=O)c1c(C)[nH]c(/C=C2\\C(=O)Nc3ccc(F)cc32)c1C", "observed": "enzyme activity", "mode": "inhibitor", "tested at": "0.3 µM", "endpoint": "inhibition", "result": "1%"}
{"Compound": "CCN(CC)c1ccc(C2=NNC(=O)CC2C)cc1[N+](=O)[O-] (centres unmarked)", "observed": "enzyme activity", "mode": "inhibitor", "tested at": "10 µM", "endpoint": "remaining activity", "result": "85%"}
{"Compound": "O=C1Nc2ccc(Cl)cc2C1=Cc1cc(Cl)c(O)c(Cl)c1", "observed": "cell-free assay", "tested at": "0.5 µM", "endpoint": "remaining signal", "result": "93.1%"}
{"Compound": "CC(C)(C)c1nc(-c2cccc(NS(=O)(=O)c3c(F)cccc3F)c2F)c(-c2ccnc(N)n2)s1", "observed": "enzyme activity", "mode": "inhibitor", "method": "radiometric", "tested at": "1 µM", "endpoint": "remaining activity", "result": "97%"}
{"Compound": "Cc1ccc(C(=O)NCc2ccsc2)cc1C#Cc1cn(C(C)C)c2ncnc(N)c12", "observed": "enzyme activity", "mode": "inhibitor", "tested at": "1 µM", "endpoint": "activity vs control", "result": "6%"}
{"Compound": "C[C@@H](c1cccc(C#N)c1)n1cc(Cl)cc(C(N)=O)c1=N", "observed": "cell-free assay", "method": "competition with immobilised ligand", "tested at": "1 µM", "endpoint": "remaining binding", "result": "90%"}
{"Compound": "O=C(Nc1cnn(-c2csc(C(=O)NC3COC3)c2)c1)Nc1c(F)cccc1Cl", "observed": "enzyme activity", "mode": "inhibitor", "tested at": "5 µM", "endpoint": "remaining activity", "result": "89.1%"}
{"Compound": "Cc1c(NC(=O)c2cc(C(N)=O)nc3cc(F)ccc23)c(C(F)(F)F)nn1Cc1ccc(C#N)cc1", "observed": "cell-free assay", "method": "competition with immobilised ligand", "tested at": "1 µM", "endpoint": "remaining binding", "result": "99%"}
{"Compound": "CCCOc1ccc(OC)c(F)c1C(=O)c1ccc(C(=O)N[C@@H]2CNC[C@H]2NC(=O)c2ccc3[nH]ncc3c2)cc1", "observed": "enzyme activity", "mode": "inhibitor", "tested at": "10 µM", "endpoint": "remaining activity", "result": "82%"}
